# Test system: HEK-293T
# Assay: Multiplex assay against HEK293T
# Type: toxicity, cell-based
# Conditions: human
# Procedure, shortened: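 Tubulin, mitochondrial-mass and membrane-permeability phenotypes are per cents of healthy-nucleus cells. Cells were gated by CellPathfinder machine learning into Hoechst high-intensity objects or normal cells, normal cells into healthy, pyknosed or fragmented nuclei, and pyknosed cells into mitotic or apoptotic. Before that, live cells stained at seeding with Hoechst33342, BioTracker Green Microtubule Cytoskeleton Dye, MitoTracker Red and Annexin V Alexa Fluor 680 were imaged on a CQ1 microscope at 37°C and 5% CO2 after compound addition.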
# [1] = 12 h, 1 µM, compound concentration 1 uM, replicate 1
# [2] = 12 h, 1 µM, compound concentration 1 uM, replicate 2
# [3] = 12 h, 10 µM, compound concentration 10 uM, replicate 1
# [4] = 12 h, 10 µM, compound concentration 10 uM, replicate 2
# [5] = 24 h, 1 µM, compound concentration 1 uM, replicate 1
# [6] = 24 h, 1 µM, compound concentration 1 uM, replicate 2
# [7] = 24 h, 10 µM, compound concentration 10 uM, replicate 1
# [8] = 24 h, 10 µM, compound concentration 10 uM, replicate 2
# [9] = 48 h, 1 µM, compound concentration 1 uM, replicate 1
# [10] = 48 h, 1 µM, compound concentration 1 uM, replicate 2
# [11] = 48 h, 10 µM, compound concentration 10 uM, replicate 1
# [12] = 48 h, 10 µM, compound concentration 10 uM, replicate 2
smiles,measurement,setting,value
Nc1nc(-c2ccco2)c2cnn(Cc3ccccc3F)c2n1,Population Apoptotic (%),[1],37%
same,Population Fragmented Nuclei (%),[1],6%
same,Population Healthy Nuclei (%),[1],76%
same,Population Hoechst High Intensity Objects (%),[1],9%
same,Population Membrane Permeable-Phenotype (%),[1],0%
same,Population Mitochondria Different-Phenotype (%),[1],58%
same,Population Mitotic Cells (%),[1],62%
same,Population Normal (%),[1],90%
same,Population Pyknosed Nuclei (%),[1],16%
same,Population Tubulin-Different-Phenotype (%),[1],41%
same,Total Cell Count,[1],300
same,Population Apoptotic (%),[2],36%
same,Population Fragmented Nuclei (%),[2],5%
same,Population Healthy Nuclei (%),[2],81%
same,Population Hoechst High Intensity Objects (%),[2],11%
same,Population Mitochondria Different-Phenotype (%),[2],64%
same,Population Mitotic Cells (%),[2],63%
same,Population Normal (%),[2],88%
same,Population Pyknosed Nuclei (%),[2],13%
same,Population Tubulin-Different-Phenotype (%),[2],23%
same,Total Cell Count,[2],404
same,Population Apoptotic (%),[3],33%
same,Population Fragmented Nuclei (%),[3],7%
same,Population Healthy Nuclei (%),[3],73%
same,Population Hoechst High Intensity Objects (%),[3],8%
same,Population Membrane Permeable-Phenotype (%),[3],0%
same,Population Mitochondria Different-Phenotype (%),[3],61%
same,Population Mitotic Cells (%),[3],66%
same,Population Normal (%),[3],91%
same,Population Pyknosed Nuclei (%),[3],19%
same,Population Tubulin-Different-Phenotype (%),[3],43%
same,Total Cell Count,[3],306
same,Population Apoptotic (%),[4],40%
same,Population Fragmented Nuclei (%),[4],6%
same,Population Healthy Nuclei (%),[4],76%
same,Population Hoechst High Intensity Objects (%),[4],12%
same,Population Mitochondria Different-Phenotype (%),[4],68%
same,Population Mitotic Cells (%),[4],60%
same,Population Normal (%),[4],87%
same,Population Pyknosed Nuclei (%),[4],17%
same,Population Tubulin-Different-Phenotype (%),[4],26%
same,Total Cell Count,[4],265
same,Population Apoptotic (%),[5],30%
same,Population Fragmented Nuclei (%),[5],7%
same,Population Healthy Nuclei (%),[5],77%
same,Population Hoechst High Intensity Objects (%),[5],7%
same,Population Membrane Permeable-Phenotype (%),[5],0%
same,Population Mitochondria Different-Phenotype (%),[5],36%
same,Population Mitotic Cells (%),[5],69%
same,Population Normal (%),[5],92%
same,Population Pyknosed Nuclei (%),[5],15%
same,Population Tubulin-Different-Phenotype (%),[5],26%
same,Total Cell Count,[5],396
same,Population Apoptotic (%),[6],28%
same,Population Fragmented Nuclei (%),[6],9%
same,Population Healthy Nuclei (%),[6],81%
same,Population Hoechst High Intensity Objects (%),[6],5%
same,Population Mitochondria Different-Phenotype (%),[6],46%
same,Population Mitotic Cells (%),[6],71%
same,Population Normal (%),[6],94%
same,Population Pyknosed Nuclei (%),[6],9%
same,Population Tubulin-Different-Phenotype (%),[6],17%
same,Total Cell Count,[6],514
same,Population Apoptotic (%),[7],38%
same,Population Fragmented Nuclei (%),[7],11%
same,Population Healthy Nuclei (%),[7],67%
same,Population Hoechst High Intensity Objects (%),[7],6%
same,Population Membrane Permeable-Phenotype (%),[7],2%
same,Population Mitochondria Different-Phenotype (%),[7],52%
same,Population Mitotic Cells (%),[7],61%
same,Population Normal (%),[7],93%
same,Population Pyknosed Nuclei (%),[7],21%
same,Population Tubulin-Different-Phenotype (%),[7],31%
same,Total Cell Count,[7],334
same,Population Apoptotic (%),[8],35%
same,Population Hoechst High Intensity Objects (%),[8],10%
same,Population Membrane Permeable-Phenotype (%),[8],0%
same,Population Mitochondria Different-Phenotype (%),[8],59%
same,Population Mitotic Cells (%),[8],64%
same,Population Normal (%),[8],89%
same,Population Tubulin-Different-Phenotype (%),[8],23%
same,Total Cell Count,[8],328
same,Population Apoptotic (%),[9],32%
same,Population Fragmented Nuclei (%),[9],12%
same,Population Healthy Nuclei (%),[9],75%
same,Population Hoechst High Intensity Objects (%),[9],3%
same,Population Membrane Permeable-Phenotype (%),[9],1%
same,Population Mitochondria Different-Phenotype (%),[9],31%
same,Population Mitotic Cells (%),[9],67%
same,Population Normal (%),[9],96%
same,Population Pyknosed Nuclei (%),[9],12%
same,Population Tubulin-Different-Phenotype (%),[9],18%
same,Total Cell Count,[9],641
same,Population Apoptotic (%),[10],28%
same,Population Fragmented Nuclei (%),[10],14%
same,Population Healthy Nuclei (%),[10],78%
same,Population Hoechst High Intensity Objects (%),[10],4%
same,Population Mitochondria Different-Phenotype (%),[10],21%
same,Population Mitotic Cells (%),[10],71%
same,Population Normal (%),[10],95%
same,Population Pyknosed Nuclei (%),[10],7%
same,Population Tubulin-Different-Phenotype (%),[10],14%
same,Total Cell Count,[10],769
same,Population Apoptotic (%),[11],36%
same,Population Fragmented Nuclei (%),[11],16%
same,Population Healthy Nuclei (%),[11],73%
same,Population Hoechst High Intensity Objects (%),[11],7%
same,Population Membrane Permeable-Phenotype (%),[11],0%
same,Population Mitochondria Different-Phenotype (%),[11],42%
same,Population Mitotic Cells (%),[11],63%
same,Population Normal (%),[11],92%
same,Population Pyknosed Nuclei (%),[11],9%
same,Population Tubulin-Different-Phenotype (%),[11],19%
same,Total Cell Count,[11],412
same,Population Apoptotic (%),[12],28%
same,Population Fragmented Nuclei (%),[12],13%
same,Population Healthy Nuclei (%),[12],74%
same,Population Mitochondria Different-Phenotype (%),[12],43%
same,Population Mitotic Cells (%),[12],71%
same,Population Pyknosed Nuclei (%),[12],12%
same,Population Tubulin-Different-Phenotype (%),[12],15%
same,Total Cell Count,[12],398

# From ChEMBL document CHEMBL5058577, “EUbOPEN Chemogenomics Library 2 (Multiplex)” (2022)
